Results: ChEMBL document CHEMBL1151916, “N-tert-butyl and N-methyl nitrones derived from aromatic aldehydes inhibit macromolecular permeability increase induced by ischemia/reperfusion in hamsters” (2009)

Key:
Type in all cases: functional, Mesocricetus auratus
[1] = test system: Syrian golden hamster; experiment: Protective activity against ischemia/reperfusion-induced increase in macromolecular permeability in iv dosed golden hamster cheek pouch administered 10 mins before onset of reperfusion
How it was run: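 Male hamster cheek pouch under intravital microscopy; compound given intravenously 10 min before reperfusion onset. Total ischemia of 30 min was produced by a soft rubber tourniquet, pressurized by syringe until flow stopped. Leakage sites (leaks/cm²) were counted 10 min after reperfusion onset and converted to percentage protection against untreated controls.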

[2] = test system: Syrian golden hamster; experiment: Protective activity against histamine-induced increase in macromolecular permeability in po dosed golden hamster cheek pouch administered 30 mins before induction of anesthesia
How it was run: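 Oral gavage to male hamsters 30 min before anesthesia induction. Permeability increase was induced by topical histamine on the cheek pouch and read as leakage sites per unit area (leaks/cm²) by intravital microscopy.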

[3] = test system: Syrian golden hamster; experiment: Protective activity against ischemia/reperfusion-induced increase in macromolecular permeability in po dosed golden hamster cheek pouch administered 30 mins before induction of anesthesia
How it was run: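 Male hamsters, dosed by gavage 30 min before anesthesia induction. The cheek pouch was made totally ischemic for 30 min with a syringe-inflated rubber tourniquet until blood flow ceased. Macromolecular leakage sites per cm² were counted by intravital microscopy 10 min after reperfusion onset and expressed as percentage protection relative to controls.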

[4] = test system: Syrian golden hamster; experiment: Protective activity against ischemia/reperfusion-induced increase in macromolecular permeability in po dosed golden hamster cheek pouch administered for 10 days
[5] = test system: Syrian golden hamster; experiment: Protective activity against histamine-induced increase in macromolecular permeability in po dosed golden hamster cheek pouch administered for 10 days

Row | SMILES | Activity [1] [%] | Activity [2] [%] | Activity [3] [%] | Activity [4] [%] | Activity [5] [%]
1 | CNO | 33 | 11 | 23 | – | –
2 | COc1cc(/C=[N+](\[O-])C(C)(C)C)ccc1OCc1ccccc1 | 36 | 32 | 68 | – | –
3 | Cc1ccc(/C=[N+](\[O-])C(C)(C)C)cc1 | 55 | – | 14 | – | –
4 | C/[N+]([O-])=C/c1cccc(Oc2ccccc2)c1 | 61 | 13 | 46 | – | –
5 | Cc1ccc(/C=[N+](/C)[O-])cc1 | 21 | – | 24 | – | –
6 | CC(C)(C)/[N+]([O-])=C/c1ccc(Cl)cc1 | 53 | – | 63 | – | –
7 | CC(C)(C)/[N+]([O-])=C/c1cccc(Oc2ccccc2)c1 | 18 | – | 12 | – | –
8 | C/[N+]([O-])=C/c1ccc(Cl)cc1 | 27 | 29 | 31 | – | –
9 | C/[N+]([O-])=C/c1ccco1 | 59 | 32 | 15 | – | –
10 | CC(C)(C)NO | 7 | 40 | 10 | – | –
11 | C/[N+]([O-])=C/c1ccc2c(c1)OCO2 | 50 | 42 | 3 | – | –
12 | COc1cc(/C=[N+](/C)[O-])ccc1OCc1ccccc1 | 51 | 15 | 72 | – | –
13 | CC(C)(C)/[N+]([O-])=C/c1ccc2c(c1)OCO2 | 38 | – | 65 | – | –
14 | Cc1c(C)c2c(c(C)c1O)CC[C@@](C)(CCC[C@H](C)CCC[C@H](C)CCCC(C)C)O2 [ALPHA-TOCOPHEROL] | – | – | – | 50 | 40
